This passage reports Activity and PCMA antagonism results from ChEMBL document CHEMBL1121884, “Piperazinylquinoxalines with central serotoninmimetic activity” (1981).

Holding throughout (format): functional
The test system of assay [1] is Rattus norvegicus. The assay can be described thus: Ability to elicit head twitches in rats a response characteristic of a serotonin mimetic action in the central nervous system was measured after 1.2 mg/kg of ip administration. To be noted: route intraperitoneal. The method, boiled down:
(§1)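 Female Sprague-Dawley rats (150-250 g), compound given ip in 1% methylcellulose vehicle, dose as base weight; quantal scoring of rats showing at least one head twitch during a 2-min observation beginning 30 min after dosing; usually six rats per dose level; vehicle controls run.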

Assay [2] relates to Rattus norvegicus. The assay can be described thus: Ability to elicit head twitches in rats a response characteristic of a serotonin mimetic action in the central nervous system was measured after 5 mg/kg of ip administration. To be noted: route intraperitoneal. The method in brief:
as §1

For assay [3], the system named is Rattus norvegicus. The assay can be described thus: Ability to elicit head twitches in rats a response characteristic of a serotonin mimetic action in the central nervous system after 20 mg/kg of ip administration. The conditions noted are these: route intraperitoneal. The method in brief: as §1
In assay [4] the target is T1, Serotonin (5-HT) receptor (Rattus norvegicus) (UniProt P35563+P35365+P32305+P31388+Q9JJ16+P28564+P30994+Q62758+P08909+P14842+P30940+P35364+P19327+P28565). The assay can be described thus: (§2) Ability to elicit head twitches in rats (a serotonin mimetic response). The arrangement: concentration or dose not given beside the values. The method in brief:
as §1

Assay [5] addresses T1, Serotonin (5-HT) receptor (Rattus norvegicus). The assay is described as §2. Details: concentration or dose not given beside the values. The method in brief:
as §1
This is another data set of the same source.

Assay [6] has the same target. The assay is described as §2. Details: concentration or dose not given beside the values. The method, boiled down: as §1
The source holds these as a separate data set.

Assay [7] concerns the target Sodium-dependent serotonin transporter (Rattus norvegicus) (UniProt P31652). Kind of assay: (§3) Serotonin neuronal reuptake blocking activity was determined by the antagonism of the head twitch response induced by treatment of rats. Details: concentration or dose not given beside the values. The method in brief:
(§4)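 Female Sprague-Dawley rats (150-250 g) dosed ip with compound (1% methylcellulose vehicle, dose as base weight), then p-chloromethamphetamine 6.0 mg/kg ip 1 h later; head twitches observed 30 min after PCMA; scored as rats not twitching; usually six rats per dose; ED50 = dose antagonizing PCMA head twitch in 50% of animals, with 95% confidence limits.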

The target is the same in assay [8]. The assay is described as §3. The arrangement: concentration or dose not given beside the values. The method, boiled down: as §4
The source holds these as a separate data set.

For assay [9], the system named is Rattus norvegicus. The assay can be described thus: Serotonin neuronal reuptake blocking activity was determined by the antagonism of the head twitch response induced in rats with p-chloromethamphetamine (PCMA) after 40 mg/kg of ip administration. The conditions noted are these: route intraperitoneal. The method in brief:
(§5)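 Female Sprague-Dawley rats (150-250 g) dosed ip with compound in 1% methylcellulose vehicle. p-Chloromethamphetamine 6.0 mg/kg ip was given 1 h later, and head movements were observed 30 min after that. Scored as number of rats not showing head twitches. Six rats per dose unless otherwise noted. Doses expressed as base weight.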

Assay [10] has as its system Rattus norvegicus. The assay can be described thus: Serotonin neuronal reuptake blocking activity was determined by the antagonism of the head twitch response induced in rats with p-chloromethamphetamine (PCMA) after 40 mg/kg of ip administration; 2/4. To be noted: route intraperitoneal. The method in brief:
as §4

In assay [11] the test system is Rattus norvegicus. The assay can be described thus: Ability to elicit head twitches in rats a response characteristic of a serotonin mimetic action in the central nervous system was measured after 4 mg/kg of ip administration; 2/10. The conditions noted are these: route intraperitoneal.
In assay [12] the test system is Rattus norvegicus. The assay can be described thus: Ability to elicit head twitches in rats a response characteristic of a serotonin mimetic action in the central nervous system was measured after 0.4 mg/kg of ip administration; 0/10. To be noted: route intraperitoneal.
Assay [13] relates to Rattus norvegicus. Kind of assay: Ability to elicit head twitches in rats a response characteristic of a serotonin mimetic action in the central nervous system after 40 mg/kg of ip administration; 3/10. The conditions noted are these: route intraperitoneal.
Assay [14] has as its system Rattus norvegicus. Kind of assay: Serotonin neuronal reuptake blocking activity was determined by the antagonism of the head twitch response induced in rats with p-chloromethamphetamine (PCMA) after 40 mg/kg of ip administration;9/10. The conditions noted are these: route intraperitoneal. The method in brief: as §5
For assay [15], the system named is Rattus norvegicus. The assay can be described thus: Serotonin neuronal reuptake blocking activity was determined by the antagonism of the head twitch response induced by treatment of rats with p-chloromethamphetamine (PCMA) after 4 mg/kg of ip administration; 7/10. The conditions noted are these: route intraperitoneal. The method in brief:
as §5

The test system of assay [16] is Rattus norvegicus. Kind of assay: Serotonin neuronal reuptake blocking activity was determined by the antagonism of the head twitch response induced by treatment of rats with p-chloromethamphetamine (PCMA) after 0.4 mg/kg of ip administration; 6/10. The conditions noted are these: route intraperitoneal. The method in brief: as §5
For assay [17], the system named is Rattus norvegicus. Kind of assay: Ability to elicit head twitches in rats a response characteristic of a serotonin mimetic action in the central nervous system was measured after 2.0 mg/kg of ip administration. The conditions noted are these: route intraperitoneal. The method, boiled down: as §1
Assay [18] concerns Rattus norvegicus. The assay can be described thus: Ability to elicit head twitches in rats a response characteristic of a serotonin mimetic action in the central nervous system was measured after 0.67 mg/kg of ip administration. To be noted: route intraperitoneal. The method, boiled down:
as §1

In assay [19] the test system is Rattus norvegicus. Kind of assay: Ability to elicit head twitches in rats a response characteristic of a serotonin mimetic action in the central nervous system after 6.0 mg/kg of ip administration. The conditions noted are these: route intraperitoneal. The method in brief: as §1
For assay [20], the system named is Rattus norvegicus. Kind of assay: Serotonin neuronal reuptake blocking activity was determined by the antagonism of the head twitch response induced in rats with p-chloromethamphetamine (PCMA) after 6.0 mg/kg of ip administration. The conditions noted are these: route intraperitoneal. The method, boiled down: as §4
For assay [21], the system named is Rattus norvegicus. Kind of assay: Serotonin neuronal reuptake blocking activity was determined by the antagonism of the head twitch response induced by treatment of rats with p-chloromethamphetamine (PCMA) after 2 mg/kg of ip administration. The conditions noted are these: route intraperitoneal. The method, boiled down: as §4
Assay [22] relates to Rattus norvegicus. The assay can be described thus: Serotonin neuronal reuptake blocking activity was determined by the antagonism of the head twitch response induced by treatment of rats with p-chloromethamphetamine (PCMA) after 0.67 mg/kg of ip administration. The conditions noted are these: route intraperitoneal. The method, boiled down: as §4
Assay [23] concerns the target Sodium-dependent serotonin transporter (Rattus norvegicus) (UniProt P31652). Kind of assay: Serotonin neuronal reuptake blocking activity was determined by the antagonism of the head twitch response induced in rats. Details: concentration or dose not given beside the values. The method, boiled down:
as §4

The test system of assay [24] is Rattus norvegicus. The assay can be described thus: Serotonin neuronal reuptake blocking activity was determined by the antagonism of the head twitch response induced by treatment of rats with p-chloromethamphetamine (PCMA) after 0.4 mg/kg of ip administration. To be noted: route intraperitoneal. The method in brief: as §4
Assay [25] has as its system Rattus norvegicus. The assay can be described thus: Serotonin neuronal reuptake blocking activity was determined by the antagonism of the head twitch response induced by treatment of rats with p-chloromethamphetamine (PCMA) after 4 mg/kg of ip administration. To be noted: route intraperitoneal. The method in brief:
as §4

Assay [26] concerns Rattus norvegicus. Kind of assay: Ability to elicit head twitches in rats a response characteristic of a serotonin mimetic action in the central nervous system was measured after 3 mg/kg of ip administration; 11/36. To be noted: route intraperitoneal. The method, boiled down:
as §1

Assay [27] concerns Rattus norvegicus. Kind of assay: Ability to elicit head twitches in rats a response characteristic of a serotonin mimetic action in the central nervous system was measured after 1 mg/kg of ip administration; 5/36. To be noted: route intraperitoneal. The method, boiled down:
as §1

The test system of assay [28] is Rattus norvegicus. Kind of assay: Serotonin neuronal reuptake blocking activity was determined by the antagonism of the head twitch response induced in rats with p-chloromethamphetamine (PCMA) after 9 mg/kg of ip administration; 24/36. To be noted: route intraperitoneal. The method in brief:
as §4

Assay [29] relates to Rattus norvegicus. Kind of assay: Serotonin neuronal reuptake blocking activity was determined by the antagonism of the head twitch response induced by treatment of rats with p-chloromethamphetamine (PCMA) after 3 mg/kg of ip administration; 13/36. The conditions noted are these: route intraperitoneal. The method in brief:
as §4

For assay [30], the system named is Rattus norvegicus. Kind of assay: Serotonin neuronal reuptake blocking activity was determined by the antagonism of the head twitch response induced by treatment of rats with p-chloromethamphetamine (PCMA) after 1.0 mg/kg of ip administration; 5/36. To be noted: route intraperitoneal. The method in brief:
as §4

In assay [31] the test system is Rattus norvegicus. The assay can be described thus: Ability to elicit head twitches in rats a response characteristic of a serotonin mimetic action in the central nervous system was measured after 4 mg/kg of ip administration; 4/12. The conditions noted are these: route intraperitoneal. The method in brief: as §1
Assay [32] relates to Rattus norvegicus. The assay can be described thus: Ability to elicit head twitches in rats a response characteristic of a serotonin mimetic action in the central nervous system was measured after 0.4 mg/kg of ip administration; 0/12. To be noted: route intraperitoneal. The method, boiled down:
as §1

Assay [33] relates to Rattus norvegicus. Kind of assay: Ability to elicit head twitches in rats a response characteristic of a serotonin mimetic action in the central nervous system after 40 mg/kg of ip administration; 0/12. The conditions noted are these: route intraperitoneal. The method, boiled down:
as §1

Assay [34] relates to Rattus norvegicus. Kind of assay: Serotonin neuronal reuptake blocking activity was determined by the antagonism of the head twitch response induced in rats with p-chloromethamphetamine (PCMA) after 40 mg/kg of ip administration; 8/12. The conditions noted are these: route intraperitoneal. The method in brief: as §4
For assay [35], the system named is Rattus norvegicus. Kind of assay: Serotonin neuronal reuptake blocking activity was determined by the antagonism of the head twitch response induced by treatment of rats with p-chloromethamphetamine (PCMA) after 4 mg/kg of ip administration; 2/12. The conditions noted are these: route intraperitoneal. The method in brief:
as §4

The test system of assay [36] is Rattus norvegicus. The assay can be described thus: Serotonin neuronal reuptake blocking activity was determined by the antagonism of the head twitch response induced by treatment of rats with p-chloromethamphetamine (PCMA) after 0.4 mg/kg of ip administration; 1/12. The conditions noted are these: route intraperitoneal. The method in brief: as §4

Sequence of Sodium-dependent serotonin transporter (Rattus norvegicus) (P31652 whole entry): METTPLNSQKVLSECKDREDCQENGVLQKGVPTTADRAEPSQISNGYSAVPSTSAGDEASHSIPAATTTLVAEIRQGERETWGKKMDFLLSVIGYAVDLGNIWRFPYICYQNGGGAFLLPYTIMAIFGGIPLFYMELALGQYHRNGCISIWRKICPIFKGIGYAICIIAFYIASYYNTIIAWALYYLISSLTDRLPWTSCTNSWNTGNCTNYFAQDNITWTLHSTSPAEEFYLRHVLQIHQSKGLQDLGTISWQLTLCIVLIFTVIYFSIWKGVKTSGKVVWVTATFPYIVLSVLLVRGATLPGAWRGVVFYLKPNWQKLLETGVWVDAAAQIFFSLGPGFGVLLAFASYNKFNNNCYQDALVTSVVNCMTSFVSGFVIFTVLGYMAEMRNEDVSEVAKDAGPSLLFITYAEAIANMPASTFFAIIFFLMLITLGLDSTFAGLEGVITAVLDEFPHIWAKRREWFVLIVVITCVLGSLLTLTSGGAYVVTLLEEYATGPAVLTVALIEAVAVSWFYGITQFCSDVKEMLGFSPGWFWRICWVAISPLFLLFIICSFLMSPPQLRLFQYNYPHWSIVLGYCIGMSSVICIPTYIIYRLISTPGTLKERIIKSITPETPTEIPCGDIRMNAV

Take `Cl.Clc1nc2ccccc2nc1N1CCNCC1`: the Activity was 2 in the assay with Rattus norvegicus [1], 3 in the assay on Rattus norvegicus [2] and 1 in the assay on Rattus norvegicus [3].
Regarding `Cl.FC(F)(F)c1ccc2nc(N3CCNCC3)c(Sc3ccccc3)nc2c1`, the Activity stood at 2 in assay [4], 2 in [5] and 0 in assay [6]. Further, the PCMA antagonism in assay [7] came out at 0; in [8], 1; in the assay on Rattus norvegicus [9] it was 0.
As to `Cl.Clc1cccc2nc(N3CCNCC3)cnc12`, the Activity was 2 in [4], 0 in assay [5] and 0 in assay [6]. For the same molecule, the PCMA antagonism with Rattus norvegicus [10] was determined as 2; in [7], 0; in [8], 0.
For the molecule `Cl.FC(F)(F)c1ccc2nc(N3CCNCC3)cnc2c1`, the Activity with Rattus norvegicus [11] amounted to 2; with Rattus norvegicus [12] it was 0; in the assay with Rattus norvegicus [13] it was 3. Moreover, the PCMA antagonism in the assay on Rattus norvegicus [14] came out at 9; with Rattus norvegicus [15], 7; with Rattus norvegicus [16], 6.
On to `Cl.O=[N+]([O-])c1ccc2ncc(N3CCNCC3)nc2c1`, for which the Activity is 0 in the assay with Rattus norvegicus [17], 1 in the assay with Rattus norvegicus [18] and 0 in the assay with Rattus norvegicus [19]. The PCMA antagonism in the assay on Rattus norvegicus [20] amounted to 4; in the assay on Rattus norvegicus [21] it was 5; in the assay with Rattus norvegicus [22], 2.
For `Nc1ccc2nc(N3CCNCC3)cnc2c1`, the figures for the Activity in assay [4], in assay [5] and in [6] were 2, 1 and 0, respectively. For the same molecule, the PCMA antagonism in assay [23] stood at 3; with Rattus norvegicus [24] it was 2; with Rattus norvegicus [25] it was 4.
On to `N#Cc1ccc2nc(N3CCNCC3)cnc2c1`, for which the Activity was 11 in the assay with Rattus norvegicus [26] and 5 in the assay with Rattus norvegicus [27]. For the same molecule, the PCMA antagonism with Rattus norvegicus [28] is given as 24; in the assay with Rattus norvegicus [29], 13; in the assay on Rattus norvegicus [30], 5.
For `Cc1ccc2nc(N3CCNCC3)cnc2c1.Cl`, the Activity in the assay with Rattus norvegicus [31] is reported as 4; in the assay on Rattus norvegicus [32], 0; in the assay on Rattus norvegicus [33], 0. The PCMA antagonism with Rattus norvegicus [34] is on record as 8; with Rattus norvegicus [35], 2; in the assay on Rattus norvegicus [36] it was 1.
